# Screening data: PubChem BioAssay, Broad Institute
# Compounds with a hit are over-represented: about 1.7% of the library has one in this group of screens.
# PGC1a acetyl inh: inhibitors of PGC1a acetylation signal, primary screen, cell-based, U2OS, AlphaScreen, inhibitor mode. AID 651687, 2012. inhibition, % at 15.6 µM. 0.17% of 350,000 active. AlphaScreen anti-acetyl-lysine; with virally co-expressed GCN5 acetyltransferase;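 active means every replicate shows inhibition of at least 40%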;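 further: 0% = neutral control wells and 100% = positive control wells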
# F508del corr: F508del CFTR correction, initial screen, CFBE line, single point; activity (quench increase), % at 7.58 µM; 0.36% of 350,000 active; CFBE cells, YFP halide quenching; stimulated with forskolin plus potentiator P3; % fluorescence drop versus neutral controls;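 active means mean added fluorescence quench of at least 8% versus neutral control, with both replicates also reaching 8%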;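 further: cells transiently co-express mutant CFTR-F508del with the halide-sensitive YFP; corrector assay measuring rescue of mutant channel to the surface after 24 h compound exposure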
# ARNT TACC3 PPI: disruptors of ARNT/TACC3 protein interaction, primary screen, biochemical, AlphaScreen, single concentration. inhibition, % at 9.99 µM. AlphaScreen His-ARNT PAS-B/GST-TACC3 binding, luminescence; TACC3 fragment carries E629A point mutation. 0.66% of 390,000 active. AID 623870, 2012. Transforming acidic coiled-coil-containing protein 3 (Homo sapiens), Q9Y6A5;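 active means mean inhibition of replicates at least 50% and at least half of replicates each reaching 50%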;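 further: 0% = complete ARNT plus TACC3 wells and 100% = ARNT alone without TACC3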
# miR122 inh: miR-122 Renilla sensor signal increase in Huh7, primary screen, miR-122 inhibitor project, cell-based, single point, plate reader; 0.3% of 340,000 active; activation (reporter increase), % at 12.5 µM; Huh7 miR-122 Renilla luciferase sensor, 48 h; neutral wells = 0, positive control = 100;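 active means mean replicate activation score at least 90 and every replicate individually at or above 90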;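 further: higher luciferase means less miR-122 activity so hits act as miR-122 inhibitors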
# CAL PDZ FP-1: CAL PDZ peptide-binding inhibitors, primary screen, biochemical, fluorescence polarization, Cer-tagged CAL PDZ, HTS; Golgi-associated PDZ and coiled-coil motif-containing protein (Homo sapiens), Q9HD26; purified CAL PDZ, TMR-peptide fluorescence polarization, 1 h; inhibition, % at 20 µM; 0.02% of 330,000 active;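 active means highest replicate inhibition of at least 40%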;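 further: plate controls were DMSO neutral control wells for no effect and unlabeled competitor peptide control wells for full effect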
#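 material = purified tagged CAL PDZ domain construct (CerCALP) | compound dosing = 20 µM, one dose | times = 1 h at RT | measured by = fluorescence polarization from S- and P-plane intensities, G-factor corrected | read-out = inhibition from polarization loss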
# CAL PDZ FP-2: untagged CAL PDZ binding inhibitors, primary screen, biochemical, fluorescence polarization, HTS. purified CAL PDZ, TMR-peptide fluorescence polarization, 1 h. inhibition, % at 24.9 µM. 0.92% of 300,000 active;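 active means mean inhibition of at least 30% with at least half of replicates also reaching 30%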;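 further: 0% = DMSO neutral control and 100% = excess unlabeled competitor peptide PRC23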
# Numbers without * were called inactive; nt = no result given; [ ] = another dose, or the depositor's remark.
SMILES,PGC1a acetyl inh,F508del corr,ARNT TACC3 PPI,miR122 inh,CAL PDZ FP-1,CAL PDZ FP-2
COc1ccc(S(=O)(=O)Nc2cccc(N(C)S(C)(=O)=O)c2)cc1Br,0.8,nt,-2.7,35.8,-1.6,-5.7
Cc1ccc(C(=O)Sc2cccccc2=O)cc1,nt,2.2,56.9*,nt,0.4,12.5
C[C@H](CO)N1C[C@H](C)[C@@H](CN(C)C(=O)c2ccccc2F)Oc2ncc(Br)cc2C1=O,-3.8,3.3,-3.3,2.1[16.7 µM],nt,nt
C[C@H]1CN([C@@H](C)CO)C(=O)Cc2cc(NC(=O)Nc3ccc(C(F)(F)F)cc3)ccc2O[C@H]1CN(C)S(=O)(=O)c1ccccc1,-2.3,11.2*,-8.1,-20.1[16.7 µM],nt,nt
C[C@@H]1CN([C@@H](C)CO)C(=O)c2cc(-c3cccc(C#N)c3)cnc2O[C@H]1CN(C)Cc1ccncc1,3.4,-2.9,1.0,-2.4[16.7 µM],nt,nt
Cc1noc(C)c1NC(=O)Nc1ccc2c(c1)C(=O)N([C@@H](C)CO)C[C@@H](C)[C@@H](CN(C)C(=O)Nc1ccc(F)cc1)O2,-4.5,2.3,-2.1,-2.6[16.7 µM],nt,nt
Cc1cc(C)n(/N=C\c2c(O)ccc3ccccc23)c(=O)c1C(N)=O,-6.7,nt,-2.2,-7.6,-0.5,50.4*
COc1cccc2c1NC(C(=O)O)C1CC=CC21 (stereo not given),nt,nt,-11.6,nt,6.9,-3.2
CN(C)/N=C/C=C1\CCC/C(=C/c2cccs2)C1=O,-2.3,-3.3,5.4,-11.5,-6.5,17.0
O=C(Nc1ccc(Cl)cc1)c1ccc(OCC2CCCO2)cc1 (stereo not given),5.8,-2.1,2.0,nt,0.5,33.7*
CN(C)C(=O)CN1c2cccc3cccc(c23)S1(=O)=O,8.3,1.7,-7.0,-7.6,-0.7,30.9*
COc1cc(C(=O)NC(=S)Nc2ccc(Cl)c(C(=O)O)c2)cc(OC)c1OC,8.5,nt,0.0,0.1,nt,39.5*
O=C(COC(=O)Cc1ccsc1)Nc1cccc(F)c1,nt,16.4*,0.3,nt,-0.2,-3.3
C[C@H]1CN([C@@H](C)CO)C(=O)c2cc(NC(=O)Cc3cn(C)c4ccccc34)ccc2O[C@H]1CN(C)C(=O)NC1CCCCC1,-0.3,1.2,-2.4,-7.6[16.7 µM],nt,nt
CCN(CC)c1ccc(/C=N/NC(=O)c2c(Cl)cnn2C)c(O)c1,nt,nt,66.3*,nt,0.0,-9.6
COCC(=O)Nc1ccc2c(c1)OC[C@H](C)N(CCC(F)(F)F)C[C@@H](C)[C@H](OC)CN(C)C2=O,-4.1,-0.4,-5.0,nt,nt,nt
C[C@H]1CCCCO[C@H](CN(C)C)[C@@H](C)CN([C@@H](C)CO)C(=O)c2cc(NC(=O)Nc3ccccc3)ccc2O1,2.7,2.9,8.5,-3.6[16.7 µM],nt,nt
COCCn1c(SCc2ccc(OC)c(F)c2)nc2ccccc2c1=O,-1.7,-0.4,-14.1,nt,-0.7,nt
C[C@H](CO)N1C[C@H](C)[C@H](CN(C)C(=O)Nc2ccc(F)cc2)Oc2ccc(NC(=O)CCCN(C)C)cc2C1=O,9.9,0.3,nt,-7.9[16.7 µM],nt,nt
COc1ccc(S(=O)(=O)Nc2ccc3c(c2)CC(=O)N([C@@H](C)CO)C[C@H](C)[C@H](CN(C)Cc2ccncc2)O3)cc1,4.7,3.0,-12.1,4.7[16.7 µM],nt,nt
COc1cc2c(cc1OC)-c1cc(NC3CCCCC3)nc(=O)n1CC2,-0.7,nt,46.2*,-4.1,-2.3,-3.9
Cc1noc(NS(=O)(=O)c2ccc(NC(=O)c3ccc(N(C)C)cc3)cc2)c1C,1.4,-9.0,-1.5,-5.2,-0.2,57.7*
CC1Cc2nc(SCC(=O)N3CCOCC3)n(-c3ccccc3)c(=O)c2S1 (stereo not given),nt,8.3*,-1.5,nt,0.2,-1.4
C[C@@H]1CN([C@@H](C)CO)C(=O)Cc2cc(NC(=O)Nc3ccc(F)cc3)ccc2O[C@H]1CN(C)C(=O)Nc1ccc(F)cc1,6.1,-4.7,8.4,-0.1[16.7 µM],nt,nt
COC(=O)c1cc2ccsc2n1Cc1cccc(F)c1,nt,-1.7,-18.8,nt,0.3,79.3*
SMILES,PGC1a acetyl inh,F508del corr,ARNT TACC3 PPI,miR122 inh,CAL PDZ FP-1,CAL PDZ FP-2
Cc1noc(C)c1S(=O)(=O)Nc1ccc2c(c1)C(=O)N([C@@H](C)CO)C[C@@H](C)[C@@H](CN(C)CC1CCCCC1)OCCCC[C@@H](C)O2,84.6*,0.4,-1.3,-6.6,nt,nt
Cc1nc2cc(NS(=O)(=O)c3c(C)c(C)cc(C)c3C)ccc2s1,-1.6,nt,1.6,312.6*,nt,-4.9
Oc1c(Br)cc(Br)cc1/C=N/Nc1ccc(Cl)nn1,nt,-1.1,3.5,nt,-1.2,-3.3
O=C(N/N=C/c1ccsc1)c1cc(-c2ccncc2)nc2ccccc12,nt,nt,-31.1,nt,-7.4,-4.7
CN(c1ccc(OCCOc2ccccc2Cl)cc1)S(=O)(=O)c1ccccc1,nt,8.1*,6.0,nt,-1.5,0.9
CN(C)S(=O)(=O)c1cccc(NC(=S)N2CCc3ccccc32)c1,nt,2.3,3.6,5.6,-1.0,-4.4
COc1ccc2c3c([nH]c2c1)[C@@H](CO)N(S(C)(=O)=O)CC31CCN(Cc2nccs2)CC1,1.6,-1.7,nt,nt,nt,nt
CO[C@H]1CN(C)C(=O)c2ccc(NC(=O)C3CCOCC3)cc2OC[C@H](C)N(Cc2cccnc2)C[C@H]1C,5.7,-2.2,-10.8,nt,nt,nt
CC(=NNC(=S)N(Cc1ccccn1)Cc1ccccn1)c1cnccn1,nt,8.2*,64.2*,nt,0.4,0.9
CC1OC2CC(=O)OC2C2=C1C(=O)c1c(O)cccc1C2=O (stereo not given),78.4*,7.0,nt,-22.0,nt,nt
COc1ccc(NC(=O)CSc2ccc(-c3ccccn3)nn2)cc1OC,nt,-2.1,nt,-8.1,-0.6,3.0
COc1cc(-c2nnc(NC(=O)c3ccc(S(=O)(=O)N4CCOCC4)cc3)o2)cc(OC)c1OC,nt,-3.1,nt,nt,nt,nt
CO[C@@H]1CN(C)C(=O)c2cc(NC(=O)Nc3c(C)noc3C)ccc2OC[C@@H](C)N(C)C[C@@H]1C,3.9,9.6*,-7.2,nt,nt,nt
Cn1c(C(=O)N2CCN(c3ccccn3)CC2)cc2ccccc21,8.3,0.9,3.3,4.3,-1.4,-4.1
Cc1nc(N2CCc3ccccc3C2)[nH]c(=O)c1Cc1ccccc1,11.8,0.6,-0.1,2.3,0.0,5.5
